Assays:
Format in all cases: functional
MRC5 [1] = assay: Cytotoxicity against human MRC5 cells assessed as growth inhibition at 10^-6 M after 72 hrs by MTS assay relative to control; conditions: MRC5, 72 h, read-out: GI
Procedure, shortened: (§1)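 Cells from ATCC; HCT-116 grown in RPMI 1640 and MRC5 in DMEM, each with 10% FCS and 1% glutamine, 37 °C, 5% CO2. Seeded at 2.5 × 10^3 cells/well, cultured 24 h, then exposed to compounds at 1 and 10 μM final for 72 h. MTS read-out, absorbance 490 nm; percent index from treated/control OD490 × 100, three experiments.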

MRC5 [2] = assay: Cytotoxicity against human MRC5 cells assessed as growth inhibition at 10^-5 M after 72 hrs by MTS assay relative to control; conditions: MRC5, 72 h, read-out: GI; procedure, shortened: as §1
HCT-116 [3] = assay: Cytotoxicity against human HCT116 cells assessed as growth inhibition at 10^-5 M after 72 hrs by MTS assay relative to control; conditions: HCT-116, 72 h, read-out: GI; procedure, shortened: as §1
HCT-116 [4] = assay: Cytotoxicity against human HCT116 cells assessed as growth inhibition at 10^-6 M after 72 hrs by MTS assay relative to control; conditions: HCT-116, 72 h, read-out: GI; procedure, shortened: as §1

## C=C1C[C@@H](O)[C@H]2C(C)(C)CCC[C@]2(C)[C@H]1C[C@H](O)C1=CC(=O)OC1O (some centres undefined)
MRC5 [1]
  inhibition of growth at 1 µM: 0%
MRC5 [2]
  inhibition of growth at 10 µM: 0%
HCT-116 [3]
  inhibition of growth at 10 µM: 66%
HCT-116 [4]
  inhibition of growth at 1 µM: 0%
